According to ChEMBL document CHEMBL4680166, “Dual-functional conjugates improving cancer immunochemotherapy by inhibiting tubulin polymerization and indoleamine-2,3-dioxygenase” (Eur J Med Chem, 2020):
Calls of active or inactive are those of the source. The rule behind the calls is not given here.

Experiments:
HeLa [1] = assay: Induction of cell cycle arrest in human HeLa cells assessed as accumulation at G1 phase at 0.5 uM measured after 24 hrs by propidium iodide/RNAse staining based flow cytometry (reference value: 61.5%); format: functional
[2] = Toxicity in BALB/c nude mouse transfected with human HeLa cells assessed as heart damage at 30 mg/kg/day, iv for 21 days by H&E staining based immunohistochemistry; format: organism-based; settings: in vivo, 504 h, time 21 day
Method in brief: (§1)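 HeLa xenografts were grown s.c. in male BALB/c nude mice, which received i.v. tail-vein doses once daily for 21 days in Tween 80/saline vehicle, with saline controls. After 3 weeks the mice were sacrificed. Organs from one mouse per group were fixed in 4% paraformaldehyde, paraffin-embedded and sectioned. Sections were dewaxed, stained with Harris hematoxylin and eosin-phloxine, and examined microscopically for histopathologic changes.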

HeLa [3] = assay: Potency index, ratio of CA-4 IC50 to test compound IC50 for anticancer activity against human HeLa cells after 72 hrs by MTT assay; format: functional
[4] = Toxicity in BALB/c nude mouse transfected with human HeLa cells assessed as spleen damage at 15 mg/kg/day, iv for 21 days by H&E staining based immunohistochemistry; format: organism-based; settings: in vivo, 504 h, time 21 day
Method in brief: (§2)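 After 3 weeks of daily iv dosing of HeLa-xenografted nude mice, organs were taken from one mouse per group. Fixed in 4% paraformaldehyde, paraffin-embedded and sectioned. Stained with Harris hematoxylin and eosin-phloxine, then examined microscopically for histopathology.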

HeLa [5] = assay: Induction of cell cycle arrest in human HeLa cells assessed as accumulation at S phase at 0.5 uM measured after 24 hrs by propidium iodide/RNAse staining based flow cytometry (reference value: 27.8%); format: functional
[6] = Toxicity in BALB/c nude mouse transfected with human HeLa cells assessed as heart damage at 15 mg/kg/day, iv for 21 days by H&E staining based immunohistochemistry; format: organism-based; settings: in vivo, 504 h, time 21 day; method in brief: as §2
[7] = Toxicity in BALB/c nude mouse transfected with human HeLa cells assessed as liver damage at 15 mg/kg/day, iv for 21 days by H&E staining based immunohistochemistry; format: organism-based; settings: in vivo, 504 h, time 21 day; method in brief: as §2
HeLa [8] = assay: Induction of apoptosis in human HeLa cells assessed as upregulation of Bax protein expression at 0.5 uM measured after 24 hrs by western blot analysis; format: functional, cell-based
Method in brief: (§3)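 HeLa cells were treated 24 h at 37 °C and lysed in buffer containing PMSF. Protein quantified by BCA, equal amounts separated by SDS-PAGE and transferred to nitrocellulose. Blocked in 5% milk, primary antibodies overnight at 4 °C, peroxidase secondary 2 h at 25 °C. Detection by chemiluminescence, β-actin as loading control.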

HeLa [9] = assay: Antitumor activity against human HeLa cells xenografted in BALB/c mouse assessed as inhibition of tumor volume at 15 mg/kg/day, iv administered for 21 days by caliper analysis; format: functional; settings: 504 h, time 21 day
Method in brief: (§4)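 Male BALB/c nude mice, five weeks old, 18-22 g. Inoculated subcutaneously in the right armpit with 1 × 10⁷ HeLa cells/0.1 mL. At 120-150 mm³, randomized to four groups of five. Once-daily tail-vein injection for 21 days in Tween 80/physiological saline; controls received saline. Tumor volume measured every 2 days by caliper, V = AB²/2.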

HeLa [10] = assay: Induction of cell cycle arrest in human HeLa cells assessed as accumulation at G2/M phase at 0.5 uM measured after 24 hrs by propidium iodide/RNAse staining based flow cytometry (reference value: 10.7%); format: functional
HeLa [11] = assay: Induction of apoptosis in human HeLa cells assessed as down regulation of Bcl-2 protein expression at 0.5 uM measured after 24 hrs by western blot analysis; format: functional, cell-based; method in brief: as §3
HeLa [12] = assay: Induction of apoptosis in human HeLa cells assessed as necrotic cells at 0.5 uM measured after 24 hrs by Annexin-V-FITC and PI staining based flow cytometry (reference value: 0.956%); format: functional
Method in brief: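 HeLa cells were treated 24 h, washed twice in PBS and resuspended in binding buffer. Stained with annexin V-FITC and PI for 30 min in the dark at room temperature, then analysed by flow cytometry.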

HeLa [13] = assay: Induction of intracellular reactive oxygen species generation in human HeLa cells at 0.5 uM measured after 24 hrs by DCFH-DA staining based flow cytometry (reference value: 6.47%); format: functional
HeLa [14] = assay: Induction of apoptosis in human HeLa cells assessed as upregulation of PARP protein expression at 0.5 uM measured after 24 hrs by western blot analysis; format: functional, cell-based; method in brief: as §3
[15] = Antitumor immunity against IFN-gamma stimulated human HeLa cells co-cultured with PHA-M-stimulated human PBMC cells assessed as induction of CD3+ T cell proliferation at 0.1 uM preincubated for 2 days measured after co-culturing with PBMC for 6 days by flow cytometry (reference value: 6 to 6.2%); format: functional; settings: time 8 day
HeLa [16] = assay: Antitumor activity against human HeLa cells xenografted in iv dosed BALB/c mouse assessed as inhibition of tumor growth administered once daily for 21 days by caliper analysis; format: functional, organism-based; settings: dose 15-30 mg/kg/day, time 21.0 day; method in brief: as §4
HeLa [17] = assay: Antitumor activity against human HeLa cells xenografted in BALB/c mouse assessed as inhibition of tumor volume at 30 mg/kg/day, iv administered for 21 days by caliper analysis; format: functional; settings: 504 h, time 21 day; method in brief: as §4
HeLa [18] = assay: Inhibition of IDO1 expression in hIFNgamma-stimulated human HeLa cells assessed as decrease in kynurenine production at 0.1 uM measured after 48 hrs by reverse-phase HPLC analysis; format: functional
Method in brief: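 HeLa cells were given fresh L-tryptophan-containing medium with hIFN-γ (25 ng/mL) plus compound for 48 h. Collected cells were treated with 20% trichloroacetic acid and centrifuged. Supernatant analysed by reversed-phase HPLC (ODS column, acetonitrile/water, 1.0 mL/min, […]).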

[19] = Toxicity in BALB/c nude mouse transfected with human HeLa cells assessed as spleen damage at 30 mg/kg/day, iv for 21 days by H&E staining based immunohistochemistry; format: organism-based; settings: in vivo, 504 h, time 21 day; method in brief: as §1

## COc1ccc(/C=C\c2cc(OC)c(OC)c(OC)c2)cc1OC(=O)c1cccc(Cn2cc(CCOC(=O)[C@H](N)Cc3cn(C)c4ccccc34)nn2)c1
HeLa [1]
  Activity: 6.69%
[2]
  Activity: Non-Toxic
HeLa [3]
  fold change (FC): 3
[4]
  Activity: Non-Toxic
HeLa [5]
  Activity: 17.05%
[6]
  Activity: Non-Toxic
[7]
  Activity: Non-Toxic
HeLa [8]
  Activity: Active
HeLa [9]
  inhibition in vivo at 15 mg/kg/day: 50.7%
HeLa [10]
  Activity: 76.27%
HeLa [11]
  Activity: Active
HeLa [12]
  Activity: 0.637%
HeLa [13]
  Activity: 49.7%
HeLa [14]
  Activity: Active
[15]
  Activity: 40.3%
HeLa [16]
  Activity: Dose-dependent effect
HeLa [17]
  inhibition in vivo at 30 mg/kg/day: 65.8%
HeLa [18]
  inhibition: Active
[19]
  Activity: Non-Toxic
